Calls of active or inactive are those of the source. The calls are words filed in the database; no cut-off is given here.
What was measured:
Cavia porcellus [1] = species: Cavia porcellus; assay: Potency expressed as EC50 for the negative inotropic activity; 'i' means Inactive; type: functional
Cavia porcellus [2] = species: Cavia porcellus; assay: Decrease in developed tension of the left atrium of guinea pig expressed as the negative inotropy.; type: functional, Cardiac atrium; set-up: concentration or dose not given beside the values
In short: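 Isolated guinea pig left atrium, electrically driven at 1 Hz. Read-out is the fall in developed tension at 5 × 10^-5 M, given as percent change from control (n = 5-6).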

Cavia porcellus [3] = species: Cavia porcellus; assay: Potency expressed as EC30 for the negative chronotropic activity.; type: functional
Cavia porcellus [4] = species: Cavia porcellus; assay: Potency expressed as IC50 for the vasorelaxant activity; 'i' means inactive.; type: functional
Cavia porcellus [5] = species: Cavia porcellus; assay: Percent inhibition of calcium-induced contraction on K+ depolarized guinea pig aortic strip.; type: functional, Aorta; set-up: concentration or dose not given beside the values
K562 [6] = assay: percentage of the dead cells of K-562 cells was determined for the concentration of 1 uM of the compound.; type: ADME, cell-based; settings: human, k562, 1 µM
In short: (§1)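 Doxorubicin-resistant K 562 cells were exposed to compound at 1 µM, and viability was scored by trypan blue exclusion. Dead cells above 20% counted as toxic.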

K562 [7] = assay: Potency that causes a half maximal increase in nuclear concentration of pirarubicin.; type: functional, Homo sapiens
K562 [8] = assay: The efficacy in reverting MDR was evaluated on erythroleukemia K-562 cell line.; type: functional, Homo sapiens
In short: (§2)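 Doxorubicin-resistant and sensitive K 562 cells in exponential growth were used in pH 7.25 HEPES buffer at 37 °C in quartz cuvettes. Pirarubicin uptake was followed as the fall in fluorescence at 590 nm (ex 480 nm). Steady-state nuclear pirarubicin was measured across a range of inhibitor concentrations. α = (CnRi − CnRo)/(CnS − CnRo); αmax is the maximal α, and [i]0.5 is the concentration giving α = 0.5 (mean ± SEM).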

Cavia porcellus [9] = species: Cavia porcellus; assay: Decrease in atrial rate of the right atrium of guinea pig expressed as the negative chronotropy.; set-up: concentration or dose not given beside the values
Cavia porcellus [10] = species: Cavia porcellus; assay: Potency expressed as EC50 for the negative inotropic activity.; type: functional
Cavia porcellus [11] = species: Cavia porcellus; assay: Potency expressed as EC30 for the negative chronotropic activity; 'i' means Inactive; type: functional
K562 [12] = assay: Percentage of the dead cells of K-562 cells was determined for the compound; type: ADME, cell-based; settings: human; in short: as §1
K562 [13] = assay: The efficacy in reverting MDR was evaluated on human erythroleukemia K-562 cell line; type: functional; in short: as §2
Cavia porcellus [14] = species: Cavia porcellus; assay: Potency expressed as IC50 for the vasorelaxant activity.; type: functional

Compound | EC50 (Cavia porcellus [1]) | Activity (Cavia porcellus [2]) | EC30 (Cavia porcellus [3]) | IC50 (Cavia porcellus [4]) | Activity (Cavia porcellus [5]) | Dead cells (K562 [6]) | Potency (K562 [7]) | Alpha max (K562 [8]) | Activity (Cavia porcellus [9]) | EC50 (Cavia porcellus [10]) | EC30 (Cavia porcellus [11]) | Dead cells (K562 [12]) | Alpha max (K562 [13]) | IC50 (Cavia porcellus [14])
Cl.N#CC(CCCNCc1c2ccccc2cc2ccccc12)(c1ccccc1)c1ccccc1 | Not Active | 48% | 660 nM | Inactive | 6% | 20% | 500 nM | 0.7 | 67% | – | – | – | – | –
COc1ccc(C(C#N)(CC#CCNCc2cc3ccccc3c3ccccc23)C(C)C)cc1OC.Cl (stereo not given) | – | 88% | – | Inactive | 10% | 20% | 500 nM | 0.5 | 31% | 1290 nM | inactive | – | – | –
COc1ccc(C(C#N)(CCCNC2c3ccccc3-c3ccccc32)C(C)C)cc1OC.Cl (stereo not given) | Not Active | 33% | 650 nM | Inactive | 46% | – | 250 nM | – | 74% | – | – | 0% | 0.8 | –
COc1ccc(C(C#N)(CC#CCN(C)Cc2c3ccccc3cc3ccccc23)C(C)C)cc1OC.Cl (stereo not given) | – | 65% | – | Inactive | 46% | 30% | – | – | 39% | 630 nM | inactive | – | – | –
COc1ccc(C(C#N)(CCCNCc2cc3ccccc3c3ccccc23)C(C)C)cc1OC.Cl (stereo not given) | – | 65% | – | Inactive | 19% | 100% | – | – | 43% | 1130 nM | inactive | – | – | –
C=CCNc1nc(NCC=C)nc(N2CCC(NCC#CCC(C#N)(c3ccc(OC)c(OC)c3)C(C)C)CC2)n1.Cl (stereo not given) | – | 67% | 800 nM | Inactive | 16% | 0% | 200 nM | 0.9 | 81% | 1890 nM | – | – | – | –
COc1ccc(C(C#N)(CCCNCc2c3ccccc3cc3ccccc23)C(C)C)cc1OC.Cl (stereo not given) | – | 55% | 860 nM | Inactive | 29% | 3% | 50 nM | 0.7 | 65% | 1110 nM | – | – | – | –
COc1ccc(C(C#N)(CC#CCNCc2c3ccccc3cc3ccccc23)C(C)C)cc1OC.Cl (stereo not given) | – | 74% | – | Inactive | 12% | 15% | 2000 nM | 0.7 | 34% | 1040 nM | inactive | – | – | –
Cl.N#CC(CCCNC1c2ccccc2CCc2ccccc21)(c1ccccc1)c1ccccc1 | – | 80% | – | Inactive | 5% | – | 500 nM | – | 5% | 640 nM | inactive | 3% | 0.5 | –
CN(CCCC(C#N)(c1ccccc1)c1ccccc1)C1c2ccccc2-c2ccccc21.Cl | – | 55% | – | Inactive | 5% | – | 3000 nM | – | 9% | 900 nM | inactive | 3% | 0.9 | –
CN(CCCC(C#N)(c1ccccc1)c1ccccc1)Cc1c2ccccc2cc2ccccc12.Cl | – | 70% | – | Inactive | 10% | 0% | 2100 nM | 0.8 | 22% | 890 nM | inactive | – | – | –
Cl.N#CC(CCCNCc1cc2ccccc2c2ccccc12)(c1ccccc1)c1ccccc1 | – | 61% | – | Inactive | 3% | 100% | – | – | 38% | 2110 nM | inactive | – | – | –
COc1ccc(CCN(C)CCCC(C#N)(c2ccc(OC)c(OC)c2)C(C)C)cc1OC (stereo not given) [VERAPAMIL] | – | 84% | 70 nM | – | 95% | 0% | – | 0.7 | 94% | 610 nM | – | – | – | –
Cl.N#CC(CCCNC(c1ccccc1)c1ccccc1)(c1ccccc1)c1ccccc1 | – | 94% | – | Inactive | 15% | 2% | 2000 nM | 0.5 | 28% | 380 nM | inactive | – | – | –
COc1ccc(C(C#N)(CCCN(C)C2c3ccccc3-c3ccccc32)C(C)C)cc1OC.Cl (stereo not given) | Not Active | 36% | – | Inactive | 15% | – | 1000 nM | – | 26% | – | inactive | 0% | 0.8 | –
COc1ccc(C(C#N)(CC#CCN(C)CC23CC4CC(CC(C4)C2)C3)C(C)C)cc1OC.Cl (stereo not given) | – | 77% | 240 nM | – | 65% | – | 1300 nM | – | 92% | 1160 nM | – | 0% | 0.8 | 3420 nM
COc1ccc(C(C#N)(CC#CCNC(c2ccccc2)c2ccccc2)C(C)C)cc1OC.Cl (stereo not given) | – | 69% | – | Inactive | 23% | – | 500 nM | – | 24% | 1540 nM | inactive | 6% | 0.6 | –
COc1ccc(C(C#N)(CC#CCN(C)C2c3ccccc3-c3ccccc32)C(C)C)cc1OC.Cl (stereo not given) | – | 71% | – | Inactive | 6% | – | 500 nM | – | 24% | 350 nM | inactive | 0% | 0.9 | –
COc1ccc(C(C#N)(CCCN(C)CC2c3ccccc3-c3ccccc32)C(C)C)cc1OC.Cl (stereo not given) | – | 75% | – | Inactive | 11% | – | 2200 nM | – | 31% | 1010 nM | inactive | 3% | 0.5 | –
Cl.N#CC(CCCNCC(c1ccccc1)c1ccccc1)(c1ccccc1)c1ccccc1 | – | 75% | 1160 nM | Inactive | 19% | 40% | – | – | 82% | 2150 nM | – | – | – | –
